High-throughput results as filed in PubChem.
Compounds with a hit are over-represented: about 3.7% of the library has one in this group of screens.
RAM inhibit: blocks the yeast RAM network; 190,000 compounds, 1.8% hits; S. cerevisiae dse1pr::URA3 reporter, 5-FOA growth OD615, 2 d; analog-sensitive cbk1-as2 kinase mutant strain; inhibition, % at 50 µM; AID 868;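 active = inhibition above a set limit, 3 SD over mean compound inhibition, cut at about 8.4% in these data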;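 also: 0% = DMSO-only wells with no growth and 100% = 10 µM 1-NA-PP1 full growth; inhibition rescues growth on 5-FOA so higher OD means more RAM inhibition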
BB579 growth dn: chemicals that inhibit yeast BB579 growth in restrictive medium (lifespan-shortening candidates); S. cerevisiae BB579 growth, OD615, 48 h; inhibition, % at 10 µM; 140,000 compounds, 0.51% hits;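 active = inhibition above a set limit, 3 SD over the mean compound inhibition, cut at about 44% in these data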
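System: Saccharomyces cerevisiae DeaD strain BB579, replicative lifespan model yeast. Buffer or medium: restrictive glucose-based CSMM-D medium. Doses: one dose, 10 µM compound with 0.25% DMSO. Timing: 4 h preincubation and 48 h exposure at 30 °C. Detection: turbidity as optical density at 615 nm. Benchmarks: amphotericin B 10 µg/mL, positive.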
Efa HMGR inh: blocks class II HMG-CoA reductase of Enterococcus faecalis; purified E. faecalis HMGR, NADPH absorbance 340 nm kinetic; inhibition, % at 10 µM; 190,000 compounds, 0.41% hits; AID 1066;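 active = inhibition above a set limit, the median over all tested compounds plus 3 SD, cut at about 9.5% in these data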;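 also: enzyme runs in reverse so mevalonate oxidation gives rising NADPH absorbance; 0% = complete reaction with DMSO and 100% = background rate lacking mevalonate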
Yeast lifespan up: extends the lifespan of yeast; S. cerevisiae growth with nicotinamide, OD615; deaD strain in restrictive glucose medium; 130,000 compounds, 0.68% hits; AID 775; inhibition of the nicotinamide effect, % at 10 µM;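 active = inhibition above a set limit, placed 3 SD over the median of all compounds, cut at about 26% in these data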;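 also: 0% = nicotinamide-treated wells and 100% = cells grown without nicotinamide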
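assay system = DeaD-strain S. cerevisiae | measured by = absorbance at 615 nm | probe or stimulus = nicotinamide 1.5 mM | buffer or medium = CSMM-D glucose medium, restrictive | times = 48 h at 30 °C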
Insulin prom inh: TRM-6 insulin promoter activity inhibition. TRM-6 cells, insulin promoter-eGFP reporter, imaging; reporter expression induced with tamoxifen. 130,000 compounds, 0.9% hits. inhibition, % at 2 µM;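 active = inhibition above the mean plus 3 SD, with well images judged a real hit on visual review, cut at about 60% in these data, passing the limit was not always enough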
Active calls of the source: *.

CC(C)c1ccc(-c2noc(C3CCCN(C(=O)c4ccc(F)cc4F)C3)n2)cc1 (stereo not given) was read as RAM inhibit 10.4*, BB579 growth dn -45.9, Efa HMGR inh -2.3 and Yeast lifespan up -11.9.
Screening COC(=O)c1cc(NC(=S)Nc2cc(Cl)cc(Cl)c2)cc(C(=O)OC)c1 returned RAM inhibit 2.4, BB579 growth dn -32.4, Efa HMGR inh -4.0, Yeast lifespan up 27.1* and Insulin prom inh 0.0.
For Cc1nc(Nc2ccc3c(c2)OCO3)c2oc3ccccc3c2n1 the results were RAM inhibit 0.5, BB579 growth dn -58.1, Efa HMGR inh -7.0, Yeast lifespan up -13.9 and Insulin prom inh 81.8*.
Screening COc1cccc(Oc2cnc(N)nc2-c2ccc(OC)cc2O)c1 returned RAM inhibit 10.4*, BB579 growth dn -52.0, Efa HMGR inh -1.8, Yeast lifespan up -12.6 and Insulin prom inh -62.2.
Screening CC(C)(C)NC(=O)c1cc([N+](=O)[O-])ccc1N1CCCCC1 returned RAM inhibit 1.4, BB579 growth dn -34.4, Efa HMGR inh -5.0 and Yeast lifespan up -2.0.
`OCCN1CCN(Cc2cc(Cl)c3cccnc3c2O)CC1` gave RAM inhibit -1.2, BB579 growth dn 22.3, Efa HMGR inh -4.2, Yeast lifespan up 13.6 and Insulin prom inh 15.6.
For CC(=O)c1oc2ccccc2c1NC(=O)CCCN1C(=O)c2ccccc2C1=O the results were RAM inhibit 2.7, BB579 growth dn -18.6, Efa HMGR inh -0.1 and Yeast lifespan up -5.9.
Screening CC(=O)c1ccc(NC(=O)c2ccc(CSc3ccccc3)o2)cc1 returned RAM inhibit 8.6*, BB579 growth dn -42.0, Efa HMGR inh 1.3 and Yeast lifespan up -7.1.
`COC(=O)C1=C(C)Nc2c(c(=O)n(C)c(=O)n2C)C1c1cccs1` (stereo not given) gave RAM inhibit 2.0, BB579 growth dn 5.4, Efa HMGR inh -8.8 and Yeast lifespan up -3.7.
For CC(=O)Nc1c(S(=O)(=O)c2ccccc2)c2nc3ccccc3nc2n1Cc1ccccc1 the results were RAM inhibit 2.1, BB579 growth dn -16.6, Efa HMGR inh -0.1, Yeast lifespan up -6.8 and Insulin prom inh -113.3.
Cc1ccc(NC(=O)c2ccc3nc[nH]c3c2)c(O)c1 was read as RAM inhibit 0.4, Efa HMGR inh 16.1* and Insulin prom inh 0.0.
Screening COc1ccc(-c2nnc(SCC(=O)Nc3ccc(C)cc3)n2C)cc1 returned RAM inhibit 2.3, BB579 growth dn -36.5, Efa HMGR inh 5.8, Yeast lifespan up -6.9 and Insulin prom inh -44.1.
`CCC(=Nc1ccc(Cc2ccncc2)cc1)c1c(O)n(C)c(=O)n(C)c1=O` gave RAM inhibit -1.0, BB579 growth dn -23.9, Efa HMGR inh -0.5 and Yeast lifespan up 27.3*.
Screening O=C(NC(=S)NNC(=O)c1cc2ccccc2cc1O)c1ccco1 returned RAM inhibit 6.2 and Efa HMGR inh -1.9.
For CC(=O)c1c(C)[nH]c(C(=O)OC2CCCCC2=O)c1C (stereo not given) the results were RAM inhibit 2.0, BB579 growth dn -17.2, Efa HMGR inh 1.9, Yeast lifespan up 142.1* and Insulin prom inh 21.2.
For O=C(c1cccnc1)N1c2ccccc2Sc2ccccc21 the results were RAM inhibit -0.1, Efa HMGR inh 11.8* and Insulin prom inh 12.5.
Screening CC(C1CC1)N(Cc1ccccc1)C(=S)Nc1cccc(C(F)(F)F)c1 (stereo not given) returned RAM inhibit 6.1, BB579 growth dn -33.0, Efa HMGR inh 1.7, Yeast lifespan up 30.6* and Insulin prom inh -28.0.
Screening CCc1nnc(NS(=O)(=O)c2ccc(NC(=O)/C=C/c3ccccc3Cl)cc2)s1 returned RAM inhibit 8.8* and Efa HMGR inh 5.7.
`C=CCn1c(=O)c(C(=O)NCCNCC)c(O)c2ccccc21` gave RAM inhibit -0.2, BB579 growth dn -5.7, Efa HMGR inh -3.9, Yeast lifespan up 31.4* and Insulin prom inh -50.0.
COc1cc(/C=C(\C#N)C(=O)NCC2CCCO2)ccc1OC(C)C (stereo not given) was read as RAM inhibit 0.0, BB579 growth dn 2.1, Efa HMGR inh -3.3, Yeast lifespan up -2.8 and Insulin prom inh 70.3*.
CC(C)c1noc2ncc(C(=O)c3cc(Cl)cc(Cl)c3O)cc12 was read as RAM inhibit -0.1, BB579 growth dn -22.1, Efa HMGR inh -3.2, Yeast lifespan up 64.3* and Insulin prom inh -3.6.
